Experiments:
IYD = conditions: cited from earlier work
hIYD·flox = target: T1, hIYD·flox (Homo sapiens, UniProt Q6PHW0); experiment: Stopped-flow kinetics of halotyrosine binding to hIYD·flox; conditions: relative to Cl-, Br- and I-Tyr
T1 sequence (Q6PHW0 32-289): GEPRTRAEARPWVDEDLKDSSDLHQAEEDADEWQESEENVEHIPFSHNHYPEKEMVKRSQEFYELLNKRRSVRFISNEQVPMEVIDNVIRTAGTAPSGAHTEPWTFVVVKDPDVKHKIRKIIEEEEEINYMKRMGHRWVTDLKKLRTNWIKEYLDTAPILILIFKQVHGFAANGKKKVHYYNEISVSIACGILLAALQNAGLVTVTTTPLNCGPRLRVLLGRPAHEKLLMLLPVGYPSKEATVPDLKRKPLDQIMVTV
Summary of the method: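 hIYD (residues 1–31 removed, SUMO fusion, SUMO cleaved) in 500 mM NaCl, 10% glycerol, 1 mM DTT, 50 mM sodium phosphate pH 7.4, 25 °C. Stopped-flow mixing of equal volumes under air: hIYD·flox 2 μM final with halotyrosine 5–50 μM final. Flavin fluorescence quench (λex 450 nm, λem >530 nm) followed 1 ms–1 s, fit single-exponential. kon from least-squares fit of kobs versus ligand concentration.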

hIYD·flhq [1] = target: T2, hIYD·flhq (Homo sapiens, UniProt Q6PHW0); experiment: Stopped-flow single-turnover oxidation of hIYD·flhq by halotyrosines; type: biochemical; conditions: set by detection threshold of the stopped-flow instrument
T2 sequence (Q6PHW0 32-289): T1 sequence (Q6PHW0 32-289)
Summary of the method: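 Anaerobic stopped-flow at 25 °C, pH 7.4 phosphate/NaCl/glycerol/DTT buffer. Dithionite-reduced hIYD·flhq was mixed 1:1 with argon-sparged halotyrosine. At 8 μM enzyme, I-Tyr was 20–200 μM and A446 was followed from 10 ms to beyond 7 s with single-exponential fits. At 5 μM enzyme, substrate was 200 μM, with diode-array spectra from 4 ms plus A360 traces fit single- or double-exponential. Spectra were globally analysed.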

hIYD = conditions: estimate, limited by solubility; cited from earlier work
hIYD·flhq [2] = target: T2, hIYD·flhq; experiment: Stopped-flow oxidation of hIYD·flhq by oxygen; type: biochemical; conditions: A446, 25 °C, pH 7.4, oxygen 60–610 μM
Summary of the method: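 hIYD·flhq, made by stoichiometric dithionite titration under anaerobic conditions, 5 μM final, in 500 mM NaCl, 10% glycerol, 1 mM DTT, 50 mM sodium phosphate pH 7.4, 25 °C. Stopped-flow mix with equal volume of same buffer equilibrated with air or 10/50/100% O2 (oxygen solutions 60–610 μM). A446 traces single-exponential; diode-array spectra 4 ms–7 s. kox from linear fit of kobs versus [O2]; three independent measurements averaged.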

Compound: N[C@@H](Cc1ccc(O)c(F)c1)C(=O)O [F-Tyr]
- dehalogenation by IYD (IYD): inert
- binding rate (kon) slower than the other halotyrosines (hIYD·flox): approximately 5 fold
- binding rate (kon) slower than the other halotyrosines (hIYD·flox; listed as fluorotyrosine): 5 fold
- oxidation of flhq slower than that with I-Tyr (hIYD·flhq [1]): at least 160 fold

Compound: N[C@@H](Cc1ccc(O)cc1)C(=O)O [Tyr, tyrosine]
- Kd (hIYD): > 1000 µM

Compound: O=O [oxygen]
- kox, second-order rate constant for reaction between hIYD·flhq and oxygen (hIYD·flhq [2]): (9.3 ± 0.3) × 10^3 M^–1 s^–1

From publication PMC4938124 (Biochemistry, 2015)
